The values that follow come from publication PMC9583317 (ACS Omega, 2022).

Numbered stars: 1 amine (or outer) side, 2 acyl side, 3 side chain; on linkers, the order of the positions; unused ones are H or OH. Square brackets hold non-standard residues; d marks the D form. Peptide text beside a SMILES is read from it. X1 = O=C(C(=Cc1ccccc1)N[*:1])[*:2]

For one series, the system named is trypsin. Nature of the series: Proteolytic stability with trypsin. The format is in vitro ADME. To be noted: 6 h, room temperature. The method, boiled down:
(§1)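 Self-assembled peptide nanoparticles were exposed to proteinase K or trypsin for 6 h at room temperature with constant low-rpm stirring. Degradation was assessed by reverse-phase HPLC on a C-18 column. Morphological change of enzyme-treated particles was imaged by TEM.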

The test system of a further series is Red blood cells (RBCs). Kind of series: In vitro hemolysis. To be noted: human RBC suspension, 39 to 773 μM, 37 °C, 3 h, absorbance 540 nm. It is filed as cell-based. The method, boiled down:
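Human blood collected in 10% citrate-phosphate-dextrose. RBCs pelleted at 1500g, 10 min, 25 °C, and washed 3–5 times in PBS. A 10% (v/v) packed-RBC suspension was mixed 1:1 with peptide nanoparticles (39–773 μM) or the siRNA nanocomplex (70–280 nM). Incubated 3 h at 37 °C, then re-spun. Released hemoglobin read in supernatant at 540 nm. PBS and 0.2% Triton X-100 served as controls.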

A further series has as its target Proteinase K (Parengyodontium album, UniProt P06873). Nature of the series: Proteolytic stability with proteinase K. It is filed as in vitro ADME. As to conditions: 6 h, room temperature. The method, boiled down:
as §1

The conditions of series [1]: ref [31]; cited from earlier work.

Proteinase K, sequence (P06873 106-384): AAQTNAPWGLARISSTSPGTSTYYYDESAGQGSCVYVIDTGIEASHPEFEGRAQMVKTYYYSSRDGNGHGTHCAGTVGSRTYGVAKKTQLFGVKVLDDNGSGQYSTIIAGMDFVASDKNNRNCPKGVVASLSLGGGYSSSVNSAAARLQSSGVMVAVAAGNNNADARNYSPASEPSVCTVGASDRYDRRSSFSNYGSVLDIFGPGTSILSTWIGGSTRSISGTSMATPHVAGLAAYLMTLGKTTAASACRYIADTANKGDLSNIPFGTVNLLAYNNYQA

For `N=C(N)NCCC[C@H](NC(=O)C(=Cc1ccccc1)NC(=O)[C@@H](N)CCCNC(=N)N)C(=O)NCC(=O)N[C@@H](CC(=O)O)C(N)=O` [RΔFRGD] (H-R[X1]RGD-NH2), the “stability to trypsin compared with natural analogue RFRGD” value with trypsin (RP-HPLC C-18, RFRGD NPs in PBS (Fig S2b)) is “significantly more stable”. Moreover, the “morphological change after trypsin (TEM)” value in the series on trypsin (TEM) was “no changes in morphological structures”. In addition, the “proteolytic stability to trypsin (RP-HPLC)” value in the series with trypsin (constant stirring, RP-HPLC C-18) is “observable degradation”. The hemolysis result in the series on Red blood cells (RBCs) is recorded as “less than 5%”. For the same compound, the “morphological change after proteinase K (TEM)” value on Proteinase K is “no changes in morphological structures”.
For arginine-α,β-dehydrophenylalanine [RΔF], the size of nanospheres in series [1] is given as 60–80 nm.
